Laboratory results as given in ChEMBL document CHEMBL3120138, “Glucocorticoid receptor modulators informed by crystallography lead to a new rationale for receptor selectivity, function, and implications for structure-based design” (J Med Chem, 2014).
pIC50, pKi: −log10 of the molar value. One block for each molecule: values may come before it. The source made the active and inactive calls. No cut-off for these calls is given here.

Tests used:
[1] = molecular target: T1, Mineralocorticoid receptor (Homo sapiens, UniProt P08235); experiment: Displacement of [3H]-aldosterone from human mineralocorticoid receptor expressed in HEK293 cells; assay type: cell-based
T1 sequence (P08235 whole entry): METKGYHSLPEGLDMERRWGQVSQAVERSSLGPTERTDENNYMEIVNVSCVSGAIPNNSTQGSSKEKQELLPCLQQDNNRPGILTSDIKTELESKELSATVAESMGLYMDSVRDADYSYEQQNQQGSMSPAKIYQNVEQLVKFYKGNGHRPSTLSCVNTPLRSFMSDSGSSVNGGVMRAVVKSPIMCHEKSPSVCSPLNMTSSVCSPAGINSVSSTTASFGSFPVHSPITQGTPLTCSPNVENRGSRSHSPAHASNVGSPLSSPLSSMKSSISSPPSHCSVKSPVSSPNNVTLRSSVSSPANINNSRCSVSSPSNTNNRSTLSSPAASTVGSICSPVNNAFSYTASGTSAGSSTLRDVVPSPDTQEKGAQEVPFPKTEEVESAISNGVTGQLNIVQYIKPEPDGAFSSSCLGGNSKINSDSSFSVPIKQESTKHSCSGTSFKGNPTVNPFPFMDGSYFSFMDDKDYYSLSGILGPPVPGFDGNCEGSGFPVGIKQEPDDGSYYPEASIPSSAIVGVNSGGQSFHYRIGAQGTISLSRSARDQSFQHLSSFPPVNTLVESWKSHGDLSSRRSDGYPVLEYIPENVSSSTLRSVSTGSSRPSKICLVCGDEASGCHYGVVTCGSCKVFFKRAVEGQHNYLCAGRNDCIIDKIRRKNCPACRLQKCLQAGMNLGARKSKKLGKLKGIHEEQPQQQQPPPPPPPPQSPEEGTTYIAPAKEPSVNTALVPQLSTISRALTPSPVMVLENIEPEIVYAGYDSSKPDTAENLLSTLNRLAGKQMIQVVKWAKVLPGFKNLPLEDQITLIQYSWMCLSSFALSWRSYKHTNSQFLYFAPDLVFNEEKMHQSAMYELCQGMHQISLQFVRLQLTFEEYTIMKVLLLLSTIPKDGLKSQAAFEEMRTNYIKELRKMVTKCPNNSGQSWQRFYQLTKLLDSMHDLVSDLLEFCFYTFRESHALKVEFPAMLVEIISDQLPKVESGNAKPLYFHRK
Summary of the method: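 Competition binding used lysates of HEK293 cells overexpressing the human receptor. The tracer was ³H-aldosterone for MR and ³H-methyltrienolone for PR. Competitor was tested from 0.01 nM to 10 μM. IC50 was converted to Ki by Cheng–Prusoff. Values are means of at least three experiments, each run in triplicate.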

[2] = Half life in Lewis rat collagen-induced arthritis model at 3 to 30 mg/kg, po after 15 days; assay type: ADME, organism-based; parameters: dose 3-30 mg/kg, route oral; settings: in vivo
[3] = Tmax in Lewis rat collagen-induced arthritis model at 3 to 30 mg/kg, po after 15 days; assay type: ADME, organism-based; parameters: dose 3-30 mg/kg, route oral; settings: in vivo
Rattus norvegicus [4] = experiment: Antiinflammatory activity in Lewis rat collagen-induced arthritis model assessed as reduction of paw diameter AUC at 3 to 30 mg/kg, po administered for 15 days measured during compound dosing; assay type: functional, organism-based
Summary of the method: (§1)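 Female Lewis rats received collagen injected at the tail base, and disease developed over 14 d. Responding rats (groups of n = 10) were then dosed orally once daily for the next 15 d. Ankle/paw diameter was measured throughout the live phase and summarised as AUC. Hindpaw histology was scored blind from 0 (normal) to 5 (vehicle-level). Statistics used Student's t test vs vehicle, p < 0.01.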

Rattus norvegicus [5] = experiment: Antiinflammatory activity in Lewis rat collagen-induced arthritis model assessed as reduction of pannus at 30 mg/kg, po administered for 15 days; assay type: functional, organism-based; parameters: dose 30 mg/kg; summary of the method: as §1
Rattus norvegicus [6] = experiment: Antiinflammatory activity in Lewis rat collagen-induced arthritis model assessed as reduction of joint inflammation at 30 mg/kg, po administered for 15 days; assay type: functional, organism-based; parameters: dose 30 mg/kg; summary of the method: as §1
Rattus norvegicus [7] = experiment: Antiinflammatory activity in po dosed Sprague-Dawley rat assessed as inhibition of carrageenan-induced IL-1beta secretion incubated for 2 hrs prior to carrageenan challenge measured after 5 hrs by ELISA; assay type: functional
Summary of the method: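 Male Sprague-Dawley rats (n = 5/group) were dosed at t = 0, and carrageenan was injected into the rear footpad at 2 h. At 5 h the animals were euthanised and the hindpaws weighed to measure edema. Paw exudate was assayed for IL-1β by ELISA.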

Rattus norvegicus [8] = experiment: Antiinflammatory activity in po dosed Sprague-Dawley rat assessed as inhibition of carrageenan-induced paw edema incubated for 2 hrs prior to carrageenan challenge measured after 5 hrs […]; assay type: functional
[9] = AUC in Sprague-Dawley rat at 3 mg/kg, po; assay type: ADME, organism-based; parameters: dose 3 mg/kg, route oral; settings: plasma
Summary of the method: (§2)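 Cannulated male Sprague-Dawley rats, fasted overnight, given a single 3 mpk dose at t = 0. The iv vehicle was 20% microemulsion/80% DI water and the po vehicle CMC/tween in DI water. Plasma was analysed for parent compound by LC/MS-MS, and exposure, half-life, Vd, clearance and bioavailability were calculated.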

[10] = AUC in Sprague-Dawley rat at 3 mg/kg, iv; assay type: ADME, organism-based; parameters: dose 3 mg/kg, route intravenous; settings: plasma; summary of the method: as §2
[11] = Clearance in Sprague-Dawley rat at 3 mg/kg, iv; assay type: ADME, organism-based; parameters: dose 3 mg/kg, route intravenous; settings: in vivo; summary of the method: as §2
[12] = Oral bioavailability in Sprague-Dawley rat at 3 mg/kg; assay type: ADME, organism-based; settings: in vivo; summary of the method: as §2
[13] = Volume of distribution in Sprague-Dawley rat at 3 mg/kg, iv; assay type: ADME, organism-based; parameters: dose 3 mg/kg, route intravenous; settings: in vivo; summary of the method: as §2
[14] = Half life in Sprague-Dawley rat at 3 mg/kg, iv; assay type: ADME, organism-based; parameters: dose 3 mg/kg, route intravenous; settings: in vivo; summary of the method: as §2
[15] = Antiinflammatory activity in PMA-differentiated human U937 cells assessed as inhibition of LPS-induced TNFalpha production incubated for 60 mins prior to LPS challenge measured after 24 hrs; assay type: functional, cell-based; settings: U-937
Summary of the method: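 U-937 cells (100 000/well) were differentiated with 20 nM PMA overnight at 37 °C, then refed with PMA-free medium. Cells were pretreated with compound for 60 min, then stimulated with LPS (stock 400 ng/mL) for 24 h at 37 °C. Secreted TNFα was measured by EIA/RIA. Ten-point half-log dilutions were used, each concentration in triplicate.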

pKi [1]: 9.47
SMILES: C/C(=C1/c2ccccc2COc2ccccc21)c1cccc(NS(C)(=O)=O)c1

pKi [1]: 9.01
SMILES: CC/C(=C1/c2ccccc2COc2ccccc21)c1cccc(NS(C)(=O)=O)c1

pKi [1]: 8.61
SMILES: CS(=O)(=O)Nc1cccc(C=C2c3ccccc3CCc3ccccc32)c1

half-life [2]: 1.4 h
Tmax [3]: 1 h
AUC [9]: 1300 ng·h/mL
AUC [10]: 1490 ng·h/mL
clearance [11]: 56 mL/min/kg
bioavailability [12]: 100%
Vd [13]: 7 L/kg
half-life [14]: 1.4 h
pIC50 [15]: 7.72
pKi [1]: 8.21
SMILES: CC/C(=C1\c2ccccc2OCc2cccc(OC)c21)c1cccc(NS(C)(=O)=O)c1
Activity (Rattus norvegicus [4]): Active
Activity (Rattus norvegicus [5]): Active
Activity (Rattus norvegicus [6]): Active
ED50 (Rattus norvegicus [7]): 1.7 mg/kg
ED50 (Rattus norvegicus [8]): 2.8 mg/kg
